For 28 compounds, CC50, IC50 and selectivity ratio results are on record in ChEMBL document CHEMBL3425484, “Novel N-benzenesulfonyl sophocarpinol derivatives as coxsackie B virus inhibitors” (ACS Med Chem Lett, 2015).

Data set [1] is described as follows: Cytotoxicity against african green monkey Vero cells assessed as inhibition of cell growth after 24 hrs by CPE assay. Particulars: chlorocebus sabaeus, read-out: TC50. In kind it is cell-based.
Data set [2] concerns Coxsackievirus. Description: Antiviral activity against Coxsackievirus B3 infected in african green monkey Vero cells assessed as reduction in viral-induced cytopathic effect. The data set is classed as functional, organism-based. Put shortly: (§1)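 Vero (African green monkey kidney) cells were infected with the CVB subtype and scored by viral cytopathogenic effect (CPE) reduction, with ribavirin as the positive control. IC50 is the concentration that inhibits CVB growth by 50%.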
Background: Cytopathic effects are the visible damage that an infection or toxin causes in cultured cells.

Data set [3] can be described thus: Selectivity index, ratio of TC50 for african green monkey Vero cells to IC50 for Coxsackievirus B3 infected in african green monkey Vero cells. In kind it is toxicity, cell-based. The settings on record: read-out: Selectivity Index. Summed up: (§2)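 SI is calculated as TC50 (50% inhibition of Vero cell growth) divided by IC50 (50% inhibition of the respective CVB subtype's growth, from the CPE assay in Vero cells, ribavirin as positive control).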

Data set [4] deals with Coxsackievirus. Description: Antiviral activity against Coxsackievirus B1 infected in african green monkey Vero cells assessed as reduction in viral-induced cytopathic effect. In kind it is functional, organism-based. Put shortly:
as §1

Data set [5] has as its system Coxsackievirus. Description: Antiviral activity against Coxsackievirus B2 infected in african green monkey Vero cells assessed as reduction in viral-induced cytopathic effect. The data set is classed as functional, organism-based. Put shortly: as §1
In data set [6] the test system is Coxsackievirus. The data set is described as follows: Antiviral activity against Coxsackievirus B6 infected in african green monkey Vero cells assessed as reduction in viral-induced cytopathic effect. The data set is classed as functional, organism-based. Summed up:
as §1

Data set [7] can be described thus: Selectivity index, ratio of TC50 for african green monkey Vero cells to IC50 for Coxsackievirus B1 infected in african green monkey Vero cells. The data set is classed as toxicity, cell-based. The settings on record: read-out: Selectivity Index. Summed up:
as §2

Data set [8] is described as follows: Selectivity index, ratio of TC50 for african green monkey Vero cells to IC50 for Coxsackievirus B2 infected in african green monkey Vero cells. In kind it is toxicity, cell-based. Particulars: read-out: Selectivity Index. Summed up: as §2
The nature of data set [9]: Selectivity index, ratio of TC50 for african green monkey Vero cells to IC50 for Coxsackievirus B6 infected in african green monkey Vero cells. The data set is classed as toxicity, cell-based. Particulars: read-out: Selectivity Index. Summed up: as §2
The subject of data set [10] is Coxsackievirus. Description: Antiviral activity against Coxsackievirus B5 infected in african green monkey Vero cells assessed as reduction in viral-induced cytopathic effect. In kind it is functional, organism-based. Summed up: as §1
Data set [11] in a line: Selectivity index, ratio of TC50 for african green monkey Vero cells to IC50 for Coxsackievirus B5 infected in african green monkey Vero cells. The data set is classed as toxicity, cell-based. Particulars: read-out: Selectivity Index. Put shortly:
as §2

In general, IC50 refers to the midpoint of a concentration-inhibition curve. As for `COC(=O)CCC[C@@H]1[C@H]2CCCN3CCC[C@@H](CN1S(=O)(=O)c1cccc(C(F)(F)F)c1)[C@@H]23`, the CC50 at 24 h in [1] is 193 µM. Also, the IC50 was determined as 1.98 µM in data set [2], 1.28 µM in data set [4], 7.61 µM in [5] and 0.44 µM in data set [6]. Besides, the selectivity ratio in data set [3] was 92.4; in data set [7] it was 144; in data set [8], 16.7; in [9] it was 139.
For `COC(=O)C/C=C\[C@@H]1[C@H]2CCCN3CCC[C@@H](CN1S(=O)(=O)c1cccc(C#N)c1)[C@@H]23`, the CC50 at 24 h in [1] came to 543 µM. The IC50 in [2] is 3.07 µM; in data set [4], 2.6 µM; in data set [5], 12.6 µM; in [10] it was 10.5 µM; in [6] it was 2.81 µM. Also, the selectivity ratio stood at 177 in data set [3]; 188 in [7]; 38.9 in [8]; 46.7 in data set [11]; 174 in data set [9].
On to `NC(=O)c1ncn([C@@H]2O[C@H](CO)[C@@H](O)[C@H]2O)n1` [RIBAVIRIN], for which the CC50 at 24 h in data set [1] worked out at 8200 µM. The IC50 in [2] turned out to be 695 µM; in data set [4] it was 1950 µM; in data set [5], 2100 µM; in data set [10], 911 µM; in data set [6], 1710 µM.
Regarding `O=[N+]([O-])c1ccc(S(=O)(=O)N2C[C@@H]3CCCN4CCC[C@@H]([C@H]34)[C@H]2/C=C\CCO)cc1`, the CC50 at 24 h in data set [1] is 265 µM. For the same compound, the IC50 in data set [2] was 17 µM. Also, the selectivity ratio in data set [3] was 15.6.
Taken in the same sequence, the figures for `O=C(O)C/C=C\[C@@H]1[C@H]2CCCN3CCC[C@@H](CN1S(=O)(=O)c1cc(Br)c(Br)s1)[C@@H]23` were 191 µM, 53.1 µM and 3.6.
Taken in the same sequence, the figures for `COC(=O)C/C=C\[C@@H]1[C@H]2CCCN3CCC[C@@H](CN1S(=O)(=O)c1ccc(C#N)cc1)[C@@H]23` were 292 µM, 8.04 µM and 36.3.
Taken in the same sequence, the figures for `N#Cc1ccc(S(=O)(=O)N2C[C@@H]3CCCN4CCC[C@@H]([C@H]34)[C@H]2/C=C\CC(=O)O)cc1` were 745 µM, 52.4 µM and 14.2.
Consider `O=S(=O)(c1cccc(C(F)(F)F)c1)N1C[C@@H]2CCCN3CCC[C@@H]([C@H]23)[C@H]1/C=C\CCO`, for which the CC50 at 24 h in [1] turned out to be 93.5 µM. Further, the IC50 in [2] came to 15 µM. For the same compound, the selectivity ratio in data set [3] is 6.2.
As to `O=C(O)C/C=C/[C@@H]1[C@H]2CCCN3CCC[C@@H](CN1S(=O)(=O)c1ccc(C(F)(F)F)cc1)[C@@H]23`, the CC50 at 24 h in data set [1] was determined as 1470 µM. In addition, the IC50 in [2] was 33.7 µM. Moreover, the selectivity ratio in [3] was found to be 43.6.
Taken in the same sequence, the figures for `COC(=O)C/C=C/[C@@H]1[C@H]2CCCN3CCC[C@@H](CN1S(=O)(=O)c1ccccc1C(F)(F)F)[C@@H]23` were 38.1 µM, 11.9 µM and 3.2.
Taken in the same sequence, the figures for `COC(=O)C/C=C\[C@@H]1[C@H]2CCCN3CCC[C@@H](CN1S(=O)(=O)c1ccc(C(F)(F)F)cc1)[C@@H]23` were 54.7 µM, 8.17 µM and 6.7.
Taken in the same sequence, the figures for `COC(=O)C/C=C\[C@@H]1[C@H]2CCCN3CCC[C@@H](CN1S(=O)(=O)c1ccccc1C#N)[C@@H]23` were 289 µM, 4.21 µM and 68.7.
On to `N#Cc1ccccc1S(=O)(=O)N1C[C@@H]2CCCN3CCC[C@@H]([C@H]23)[C@H]1/C=C/CC(=O)O`, for which the CC50 at 24 h in data set [1] is 466 µM. The IC50 in [2] was found to be 22.7 µM. Moreover, the selectivity ratio in data set [3] was 20.5.
Taken in the same sequence, the figures for `O=C(O)C/C=C\[C@@H]1[C@H]2CCCN3CCC[C@@H](CN1S(=O)(=O)c1ccc([N+](=O)[O-])cc1)[C@@H]23` were 309 µM, 49.8 µM and 6.2.
Taken in the same sequence, the figures for `COC(=O)C/C=C\[C@@H]1[C@H]2CCCN3CCC[C@@H](CN1S(=O)(=O)c1cccc(C(F)(F)F)c1)[C@@H]23` were 198 µM, 2.24 µM and 88.3.
Turning to `COC(=O)C/C=C\[C@@H]1[C@H]2CCCN3CCC[C@@H](CN1S(=O)(=O)c1ccc([N+](=O)[O-])cc1)[C@@H]23`, the CC50 at 24 h in data set [1] was determined as 186 µM. For the same compound, the IC50 in data set [2] was found to be 7.02 µM. Also, in data set [3], the selectivity ratio came out at 26.4.
Taken in the same sequence, the figures for `O=C(O)C/C=C\[C@@H]1[C@H]2CCCN3CCC[C@@H](CN1S(=O)(=O)c1ccccc1[N+](=O)[O-])[C@@H]23` were 595 µM, 16.2 µM and 36.8.
For the compound `N#Cc1cccc(S(=O)(=O)N2C[C@@H]3CCCN4CCC[C@@H]([C@H]34)[C@H]2/C=C/CC(=O)O)c1`, the CC50 at 24 h in data set [1] came to 466 µM. Also, the IC50 in data set [2] stood at 13.1 µM. In data set [3], the selectivity ratio stood at 35.5.
For `COC(=O)CCC[C@@H]1[C@H]2CCCN3CCC[C@@H](CN1S(=O)(=O)c1cccc(C#N)c1)[C@@H]23`, the CC50 at 24 h in [1] was 288 µM. In addition, in data set [2], the IC50 came out at 11.7 µM. Further, the selectivity ratio in data set [3] amounted to 24.6.
Take `O=C(O)CCC[C@@H]1[C@H]2CCCN3CCC[C@@H](CN1S(=O)(=O)c1ccccc1[N+](=O)[O-])[C@@H]23`: the CC50 at 24 h in [1] was 410 µM. The IC50 in data set [2] is 78.9 µM. Besides, the selectivity ratio in data set [3] turned out to be 5.2.
Taken in the same sequence, the figures for `COC(=O)C/C=C\[C@@H]1[C@H]2CCCN3CCC[C@@H](CN1S(=O)(=O)c1cc(Br)c(Br)s1)[C@@H]23` were 21.1 µM, 1.19 µM and 17.7.
As for `O=C(O)/C=C/C[C@@H]1[C@H]2CCCN3CCC[C@@H](CN1S(=O)(=O)c1ccccc1C(F)(F)F)[C@@H]23`, the CC50 at 24 h in [1] was determined as 424 µM. Besides, the IC50 in data set [2] was 27.2 µM. The selectivity ratio in data set [3] came to 15.6.
Taken in the same sequence, the figures for `COC(=O)CCC[C@@H]1[C@H]2CCCN3CCC[C@@H](CN1S(=O)(=O)c1ccccc1[N+](=O)[O-])[C@@H]23` were 399 µM, 23.9 µM and 16.7.
For the compound `O=[N+]([O-])c1ccccc1S(=O)(=O)N1C[C@@H]2CCCN3CCC[C@@H]([C@H]23)[C@H]1/C=C\CCO`, the CC50 at 24 h in data set [1] was determined as 354 µM. Moreover, the half-inhibitory concentration (IC50) worked out at 2.31 µM in data set [2]; 1.46 µM in data set [4]; 1.44 µM in data set [5]; 3.63 µM in data set [10]; 0.62 µM in data set [6]. The selectivity ratio in data set [3] stood at 153; in [7], 116; in data set [8], 117; in data set [11] it was 46.8; in data set [9] it was 276.
Take `O=S(=O)(c1ccc(C(F)(F)F)cc1)N1C[C@@H]2CCCN3CCC[C@@H]([C@H]23)[C@H]1CCCCO`: the CC50 at 24 h in [1] is 233 µM. For the same compound, the IC50 in data set [2] amounted to 6.55 µM. Moreover, in data set [3], the selectivity ratio came out at 35.5.
`O=C(O)C/C=C\[C@@H]1[C@H]2CCCN3CCC[C@@H](CN1S(=O)(=O)c1cccc([N+](=O)[O-])c1)[C@@H]23`: the CC50 at 24 h in [1] was determined as 445 µM. The half-maximal inhibitory concentration (IC50) in [2] is 63.6 µM. Moreover, the selectivity ratio in [3] is 7.
Turning to `COC(=O)C/C=C\[C@@H]1[C@H]2CCCN3CCC[C@@H](CN1S(=O)(=O)c1cccc([N+](=O)[O-])c1)[C@@H]23`, in data set [1], the CC50 at 24 h was determined as 112 µM. Also, the IC50 in [2] is 9.24 µM. Also, in data set [3], the selectivity ratio turned out to be 12.1.
Taken in the same sequence, the figures for `N#Cc1cccc(S(=O)(=O)N2C[C@@H]3CCCN4CCC[C@@H]([C@H]34)[C@H]2/C=C\CC(=O)O)c1` were 745 µM, 17.4 µM and 42.7.
